# According to article PMC12095820 (Scientific Reports, 2025):
# What was measured:
# [1] = test system: glioblastoma stem cells (Gli4); assay: Neurospheres formation assay; assay type: cell-based, human; conditions: proliferation medium, 0, 1 and 10 µM, 4 days
# Summary of the method: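 Dissociated Gli4 cells (4000 per well) were plated in proliferation medium in round-bottom ultra-low-attachment wells pre-coated with poly-HEMA; a flat-bottom format was also run. Compound in DMSO was added to final 0, 1 and 10 µM. After 4 days, spheres were dissociated, and cells were mixed 1:1 with trypan blue and counted in a Neubauer chamber.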
# [2] = Dissolution in culture medium during antiproliferative assay; assay type: physicochemical; conditions: 20 µM
# [3] = test system: GBM cell lines LN18 and U373; assay: Antiproliferative evaluation in 2D cell culture, summary over both GBM lines; assay type: cell-based, human; conditions: data not shown; crystals at 20 µM
# Summary of the method: (§1)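 LN-18 and U373 cells were grown in phenol-red-free DMEM with 5% FBS and amino acids at 37 °C, 5% CO2. Cells (1 x 10³ per well) adhered 24 h, then were exposed 48 h to 0–140 µM compound, with 0.1% DMSO as vehicle. MTT (2.5 mg/mL in phenol-red-free medium) was applied 1 h at 37 °C. Plates were read at 540 nm after DMSO solubilisation and normalised to vehicle. Statistics: one-way ANOVA with Tukey.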
# [4] = test system: MCF-10 A; assay: MTT assay on non-cancerous control cells; assay type: cell-based; conditions: Homo sapiens, 48 h, read-out: IC50 MCF-10 A
# Summary of the method: (§2)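 Non-tumour control cells were used: BJ fibroblasts in DMEM with 5% FBS, and MCF-10A in DMEM/F12 with 5% horse serum, insulin, EGF and hydrocortisone. Cells (1 x 10³ per well) adhered 24 h, then were treated 48 h with 0–140 µM compound in DMSO (0.1% vehicle control). MTT (2.5 mg/mL) was applied 1 h at 37 °C. Formazan was dissolved in DMSO, read at 540 nm and normalised to vehicle.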
# [5] = test system: BJ; assay: MTT assay on non-cancerous control cells; assay type: cell-based; conditions: Homo sapiens, 48 h, read-out: IC50 BJ
# Summary of the method: as §2
# [6] = Forced stability test; assay type: physicochemical; conditions: for Percentage degradation, Thermal: 50 °C; for Percentage degradation, Thermal / Percentage degradation, Acid / Percentage degradation, Basic / Percentage degradation, Luminous: 24 h; for Percentage degradation, Oxidative: H2O2 3%, 1 h; for Percentage degradation, Acid: HCl 0.1 N; for Percentage degradation, Basic: NaOH 0.1 N; for Percentage degradation, Luminous: Sunlight
# Summary of the method: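 Compound stock (1 mL) was placed in a 5 mL volumetric flask for each stress. Acid and base arms used 1 mL of 0.1 N HCl or 0.1 N NaOH for 24 h, then were neutralised with the opposite reagent. Oxidative stress used 3.0% H2O2. For heat (50 °C oven, 24 h) and sunlight exposure (24 h), stock was diluted to volume in mobile phase in capped vials. Degradation was assessed chromatographically.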
# [7] = test system: U373; assay: Antiproliferative MTT assay, 2D cell culture; assay type: cell-based; conditions: Homo sapiens, U373 MG, 48 h, read-out: IC50 U373
# Summary of the method: as §1
# [8] = test system: Gli4 cells; assay: MTT assay, Gli4 in differentiation medium, flat bottom plate; assay type: cell-based, human; conditions: flat bottom, 0, 1 and 10 µM, compared to G-15
# Summary of the method: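 Gli4 cells (4000 per well) were seeded in differentiation medium in flat-bottom wells treated with laminin/lysine. Compound was tested at 0, 1 and 10 µM. Viability was quantified by MTT 5 days after incubation and expressed as % viability. N=5.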
# [9] = test system: LN-18; assay: Antiproliferative MTT assay, 2D cell culture; assay type: cell-based; conditions: Homo sapiens, LN-18, 48 h, read-out: IC50 LN-18
# Summary of the method: as §1
# [10] = test system: Gli4 cells; assay: 3D antiproliferative assay on non-aligned nanofibers; assay type: cell-based, human; conditions: proliferation and differentiation mediums, 0.1, 1 and 10 µM, 4 days
# [11] = test system: Gli4 cells; assay: 3D anti-migratory assay on aligned nanofibers; assay type: cell-based, human; conditions: 10 µM, non-cytotoxic concentration
Structure (SMILES),Neurospheres formation [1],Ability to dissolve into medium culture [2],IC50 in the cells assayed [3],IC50 [4],IC50 [5],"Percentage degradation, Thermal [6]","Percentage degradation, Oxidative [6]","Percentage degradation, Acid [6]","Percentage degradation, Basic [6]","Percentage degradation, Luminous [6]",IC50 [7],Cell viability of the NS [8],IC50 [9],Cell proliferation of Gli4 on non-aligned nanofibers [10],Reduction of migration of Gli4 cells on aligned NFS [11]
"Brc1cc2c(cc1[C@@H]1Nc3ccccc3[C@@H]3C=CC[C@@H]31)OCO2 [G15, reference compound]",inhibit neurospheres formation,formed crystals,not able to reach IC50 values,–,–,–,–,–,–,–,–,–,–,–,–
"O=C(NS(=O)(=O)c1ccc(Cl)cc1)c1ccc2c(c1)[C@@H]1C=CC[C@@H]1[C@H](c1cc3c(cc1Br)OCO3)N2 [L-37, (3aS,4R,9bR)-4-(6-bromobenzo[d][1,3]dioxol-5-yl)-N-((4-chlorophenyl)sulfonyl)-3a,4,5,9b-tetrahydro-3 H-cyclopenta[c] quinoline-8-carboxamide]",inhibit neurospheres formation,–,–,23.9 µM,110 µM,0.75%,0.5%,0.65%,13.6%,3.5%,39.8 µM,slightly decreased cell viability,40.7 µM,trend to decrease cell proliferation,–
"Cc1cc2c(C(C)C)c(O)c(O)c(C=O)c2c(O)c1-c1c(C)cc2c(C(C)C)c(O)c(O)c(C=O)c2c1O [Gossypol, reference compound]",–,–,–,–,–,–,–,–,–,–,33.8 µM,–,25.3 µM,–,–
"Cc1ccc(S(=O)(=O)NC(=O)c2ccc3c(c2)[C@@H]2C=CC[C@@H]2[C@H](c2cc4c(cc2Br)OCO4)N3)cc1 [L-06, (3aS,4R,9bR)-4-(6-bromobenzo[d][1,3]dioxol-5-yl)-N-tosyl-3a,4,5,9b-tetrahydro-3 H-cyclopenta[c] quinoline-8-carboxamide]",inhibit neurospheres formation,–,–,33.8 µM,102 µM,1.36%,2.95%,7.2%,9.8%,0.15%,67.7 µM,slightly decreased cell viability,67.7 µM,non-antiproliferative activity,~50%
